KDM4C inh = inhibitors of GASC-1 (KDM4C) histone demethylase, primary screen, biochemical, single concentration HTS; 0.15% of 96,000 active; inhibition, % at 12.5 µM; GST-KDM4C 2-372, H3K9me3 peptide, LANCE TR-FRET;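 active = mean replicate inhibition above about 25%, with at least 55% of replicates also reaching it, limit read from the data, passing the limit was not always enough; inconclusive = only one of those two conditions met; inactive = neither condition met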
Target sequence (Q9H3R0 2-372 limits assumed): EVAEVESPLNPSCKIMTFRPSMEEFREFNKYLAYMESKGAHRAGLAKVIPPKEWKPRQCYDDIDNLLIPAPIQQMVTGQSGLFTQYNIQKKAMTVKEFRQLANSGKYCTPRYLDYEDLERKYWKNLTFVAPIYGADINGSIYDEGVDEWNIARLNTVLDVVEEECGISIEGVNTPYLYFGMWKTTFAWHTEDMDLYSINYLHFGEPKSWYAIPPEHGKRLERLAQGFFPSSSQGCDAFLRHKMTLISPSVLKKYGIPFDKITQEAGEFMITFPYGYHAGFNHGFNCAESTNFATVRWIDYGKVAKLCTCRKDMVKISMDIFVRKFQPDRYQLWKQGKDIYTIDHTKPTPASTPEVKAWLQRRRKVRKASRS
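reagent = H3K9me3 peptide substrate, Fe(II), 2-oxoglutarate | system = GST-tagged GASC-1 (JMJD2C) catalytic fragment, aa 2-372 | amount = enzyme final amount 10 nM | read-out = Fall in 671/618 emission ratio as inhibition | medium = HEPES buffer, pH 7.5, plus ascorbate | schedule = 30 min reaction, 60 min detection, RT | measured by = LANCE TR-FRET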
T cruzi growth-1 = T. cruzi intracellular proliferation inhibitors, primary screen, cell-based, beta-gal Tulahuen parasites, NIH3T3 host, luminescence; 5.9% of 77,000 active; inhibition, % at 8.34 µM; T. cruzi beta-gal in NIH3T3, GalScreen luminescence, 90 h;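 active = mean inhibition above about 93%, with at least 55% of replicates each passing it, limit read from the data, passing the limit was not always enough; inconclusive = only one of those two conditions holds; inactive = neither condition holds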
IDH1 mut inh = inhibitors of IDH1 R132H reductase, primary screen, biochemical, plate reader, single point; inhibition, % at 10 µM; 0.18% of 70,000 active; diaphorase/resazurin fluorescence, 60 min; AID 624101, 2012; in the data active = inhibition above about 34%; inconclusive = no clear call, values can overlap the other calls; inactive = below about 11%
Target sequence (O75874 whole entry R132H): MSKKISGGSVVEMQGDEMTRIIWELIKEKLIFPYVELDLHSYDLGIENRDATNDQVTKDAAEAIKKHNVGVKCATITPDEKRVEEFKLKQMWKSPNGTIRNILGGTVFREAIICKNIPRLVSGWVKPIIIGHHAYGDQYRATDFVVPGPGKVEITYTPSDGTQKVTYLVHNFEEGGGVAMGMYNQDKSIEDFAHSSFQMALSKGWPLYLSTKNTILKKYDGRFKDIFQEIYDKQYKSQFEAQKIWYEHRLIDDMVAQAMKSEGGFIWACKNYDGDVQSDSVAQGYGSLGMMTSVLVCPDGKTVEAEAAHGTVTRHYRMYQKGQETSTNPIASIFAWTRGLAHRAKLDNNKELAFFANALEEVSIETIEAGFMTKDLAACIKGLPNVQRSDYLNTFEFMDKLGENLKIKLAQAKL
T cruzi growth-2 = T. cruzi intracellular proliferation inhibitors, confirmation, cell-based, NIH3T3 host, beta-gal parasite, luminescence, cherry-pick; shares compounds with T cruzi growth-1; T. cruzi beta-gal in NIH3T3, GalScreen luminescence, 90 h; inhibition, % at 8.35 µM; 72% of 5,600 active; AID 651739, 2012;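 active = mean replicate inhibition above about 95% and at least 55% of replicates individually reaching it, limit read from the data; inconclusive = only one of the two criteria is met; inactive = neither criterion is met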
T cruzi growth-3 = inhibitors of intracellular T. cruzi replication, confirmation, NIH3T3 host cells, beta-gal parasites, cherry-pick, set 2; shares compounds with T cruzi growth-1; T. cruzi beta-gal in NIH3T3, GalScreen luminescence, 90 h; inhibition, % at 2.09 µM; 21% of 5,600 active;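 active = mean inhibition above about 95%, with at least 55% of replicates also reaching it, limit read from the data; inconclusive = meets just one of the two conditions; inactive = meets neither condition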
3T3 cytotox = cytotoxicity in mouse NIH/3T3 fibroblasts, confirmation, cytotoxicity control for T. cruzi proliferation inhibitor project, cell-based, cherry-pick, single point; AID 651742, 2012; NIH/3T3 viability, CellTiter-Glo ATP luminescence, 90 h; cytotoxicity (signal decrease), % at 8.35 µM; shares compounds with T cruzi growth-1; 14% of 5,600 active;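 active = mean signal decrease across replicates above about 35% based on untreated-well scatter, with enough replicates individually passing, limit read from the data; inconclusive = no rule stated though some were filed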
NIH3T3 tox 2 = NIH/3T3 fibroblast cytotoxicity, confirmation, cytotoxicity control, cell-based, cherry-pick, single point, set 2 | shares compounds with T cruzi growth-1 | NIH/3T3 viability, CellTiter-Glo ATP luminescence, 90 h | inhibition, % at 24.9 µM | 56% of 5,600 active;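 active = mean loss of cell viability signal at or above a set limit, and enough replicates individually reaching it; inconclusive = meets only the mean limit or only the replicate share; inactive = meets neither condition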
Large screens that a line does not name were inactive (follow-up assays come after a bar, where shown). The sample as a whole holds a higher share of hits than the screen did.

C[C@@H]1CCCCO[C@@H](CN(C)S(=O)(=O)c2cccs2)[C@H](C)CN([C@@H](C)CO)C(=O)c2cc(N(C)C)ccc2O1	none
CCCC#Cc1ccc2c(c1)O[C@@H](CN(C)Cc1cncnc1)[C@@H](C)CN([C@@H](C)CO)S2(=O)=O	none
CC(C)CC#Cc1ccc([C@H]2[C@H](CO)N3CCCCN(C(=O)c4ccc5c(c4)OCO5)C[C@@H]23)cc1	none (no result: IDH1 mut inh)
CC1(C)Cc2nc(-c3ccccc3)nc(SCC(=O)Nc3cccc(C(F)(F)F)c3)c2CO1	none (no result: KDM4C inh, T cruzi growth-1)
C[C@H]1CN([C@@H](C)CO)C(=O)c2cc(C#Cc3ccccc3F)cnc2O[C@@H]1CN(C)C(=O)C1CCC1	T cruzi growth-1 97.2 | T cruzi growth-2 103.7 | T cruzi growth-3 inactive | 3T3 cytotox inactive | NIH3T3 tox 2 45.3
CC(C)CC#Cc1ccc2c(c1)O[C@@H](CN(C)C(=O)c1ccccc1F)[C@@H](C)CN([C@@H](C)CO)S2(=O)=O	T cruzi growth-1 inconclusive | T cruzi growth-2 95.7 | T cruzi growth-3 inactive | 3T3 cytotox inactive | NIH3T3 tox 2 106.3
COc1ccccc1-c1ccc2c(c1)O[C@H](CN(C)C)[C@H](C)CN([C@H](C)CO)S2(=O)=O	none
O=C(O)CNc1ncnc2oc(-c3ccccc3)c(-c3ccccc3)c12	none (no result: KDM4C inh, T cruzi growth-1)
COc1ccc(-c2nnc3c4ccccc4c(C)nn23)cc1S(=O)(=O)N1CCN(C)CC1	none (no result: KDM4C inh, T cruzi growth-1)
Cc1cccc(OCCCC(=O)Nc2ccccc2[N+](=O)[O-])c1C	none (no result: KDM4C inh, T cruzi growth-1)
COC(=O)c1cc(NC(=O)CN(c2cc(C)cc(C)c2)S(C)(=O)=O)ccc1Cl	none (no result: KDM4C inh, T cruzi growth-1)
Cc1c(CCC(=O)O)c(=O)oc2c(C)c(OCc3c(F)cccc3Cl)ccc12	none (no result: KDM4C inh, T cruzi growth-1)
O=C(c1ccc2c(c1)OCO2)N1CCCCN2[C@H](C1)[C@H](c1ccc(-c3ccccc3)cc1)[C@@H]2CO	none (no result: IDH1 mut inh)
C[C@@H]1CN([C@H](C)CO)S(=O)(=O)c2ccc(-c3ccncc3)cc2O[C@H]1CN(C)C(=O)c1ccc2c(c1)OCO2	T cruzi growth-1 105 | T cruzi growth-2 101 | T cruzi growth-3 inactive | 3T3 cytotox inactive | NIH3T3 tox 2 44
Cc1ccc(C)c(-c2csc(N)c2C#N)c1	none (no result: KDM4C inh, T cruzi growth-1)
COc1cc(OC)c(C2=NOC(C(=O)Nc3sc4c(c3C#N)CCC4)C2)cc1Cl (centres undefined)	none (no result: KDM4C inh, T cruzi growth-1)
COc1cccc(-c2ccc([C@@H]3[C@H](CO)N4CCCCN(Cc5cncnc5)C[C@@H]34)cc2)c1	none (no result: IDH1 mut inh)
CO[C@@H](CN(C)C(=O)Nc1ccc(F)cc1)[C@@H](C)CN(Cc1ccccc1Cl)[C@H](C)CO	none
OC[C@@H]1[C@H](c2ccc(-c3cccnc3)cc2)[C@H]2CN(CC3CCOCC3)CCCCN12	T cruzi growth-1 97 (no result: KDM4C inh, IDH1 mut inh) | T cruzi growth-2 inconclusive | T cruzi growth-3 inactive | 3T3 cytotox inactive | NIH3T3 tox 2 inactive
C[C@H](CO)N1C[C@H](C)[C@H](CN(C)S(=O)(=O)c2ccccc2)OCCCC[C@H](C)Oc2ccc(NC(=O)Nc3ccccc3)cc2C1=O	T cruzi growth-1 100.0 | T cruzi growth-2 107.9 | T cruzi growth-3 inactive | 3T3 cytotox inactive | NIH3T3 tox 2 54.3
C[C@@H]1CN([C@H](C)CO)C(=O)c2cccc(NC(=O)Nc3ccc(C(F)(F)F)cc3)c2O[C@@H]1CN(C)C(=O)Nc1cccc2ccccc12	none
Cc1ccc(N(C(C)C(=O)Nc2cc(C)cc(C)c2)S(C)(=O)=O)cc1 (centres undefined)	none (no result: KDM4C inh, T cruzi growth-1)
O=S(=O)(c1ccccc1)N1CCCCN2[C@@H](CO)[C@H](c3ccc(-c4ccccc4)cc3)[C@@H]2C1	none (no result: IDH1 mut inh)
CCCC#Cc1ccc([C@@H]2[C@H]3CN(S(=O)(=O)c4ccccc4C)CCCCN3[C@H]2CO)cc1	T cruzi growth-1 111 (no result: IDH1 mut inh) | T cruzi growth-2 96 | T cruzi growth-3 inconclusive | 3T3 cytotox inconclusive | NIH3T3 tox 2 106
Cc1cc(C)cc(NC(=O)CSc2nc3ccccc3s2)c1	none (no result: KDM4C inh, T cruzi growth-1)
Cc1ccc(C(=O)O)cc1S(=O)(=O)N(C)CCO	none (no result: KDM4C inh, T cruzi growth-1)
CN(C)C(=O)[C@@H]1[C@@H](CO)[C@@H]2Cn3c(ccc(C4=CCCCC4)c3=O)[C@@H]2N1Cc1ccccn1	T cruzi growth-1 active (no result: IDH1 mut inh) | T cruzi growth-2 inactive | T cruzi growth-3 inactive | 3T3 cytotox inactive | NIH3T3 tox 2 39
COc1ccccc1-c1ccc2c(c1)O[C@H](CN(C)S(=O)(=O)c1ccccc1)[C@H](C)CN([C@@H](C)CO)S2(=O)=O	T cruzi growth-1 inconclusive (no result: KDM4C inh) | T cruzi growth-2 102.5 | T cruzi growth-3 inactive | 3T3 cytotox inactive | NIH3T3 tox 2 44.3
C[C@@H]1CCCCO[C@H](CN(C)S(=O)(=O)c2ccc(F)cc2)[C@H](C)CN([C@@H](C)CO)C(=O)c2cc(NC(=O)Nc3ccc(F)cc3)ccc2O1	T cruzi growth-1 inconclusive (no result: IDH1 mut inh) | T cruzi growth-2 100 | T cruzi growth-3 inactive | 3T3 cytotox inactive | NIH3T3 tox 2 inactive
CC(C(=O)Oc1cccc2cccnc12)N1C(=O)c2ccccc2C1=O (centres undefined)	none (no result: KDM4C inh, T cruzi growth-1)
CC(=O)NC[C@@H]1[C@@H](c2ccc(-c3ccccc3)cc2)[C@H](CO)N1C(=O)C1CC1	T cruzi growth-1 99 (no result: IDH1 mut inh) | T cruzi growth-2 inactive | T cruzi growth-3 inactive | 3T3 cytotox inactive | NIH3T3 tox 2 inactive
COc1cccc(C#Cc2cnc3c(c2)C(=O)N([C@H](C)CO)C[C@H](C)[C@@H](CN(C)C(=O)C2CCCCC2)O3)c1	T cruzi growth-1 101.1 (no result: IDH1 mut inh) | T cruzi growth-2 109.9 | T cruzi growth-3 inactive | 3T3 cytotox inactive | NIH3T3 tox 2 102.7

High-throughput results from PubChem BioAssay.
